Measured values published in ChEMBL document CHEMBL5030510, “Designed β-Hairpins Inhibit LDH5 Oligomerization and Enzymatic Activity” (J Med Chem, 2021).
pIC50: −log10 of the molar value. Activity calls are given as the source filed them. No cut-off for these calls is given here. Where a SMILES comes first, the peptide text is derived from it. Bridges are numbered along the chain shown (N, C = ends).

Experiments:
[1] = target: T1, L-lactate dehydrogenase A chain (Homo sapiens, UniProt P00338); test: Inhibition of recombinant full length N-terminal His-tagged human LDHA expressed in Escherichia coli using pyruvate as substrate and NADH as cofactor incubated for 2 hrs by fluorescence assay
Method in brief: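 Reassociation activity assay: 900 nM LDHA stock in phosphate pH 7.4/EDTA/0.05% BSA, acidified 2 min with glycine pH 2.5/BSA. Peptide added in 0.25 M phosphate pH 7.6 and incubated 2 h at RT. Aliquot diluted, then pyruvate (3 mM final) and NADH (0.3 mM final) added. IC50 from dose-response fit.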

[2] = target: T1, L-lactate dehydrogenase A chain; test: Binding affinity to recombinant full length N-terminal His-tagged human LDHA expressed in Escherichia coli assessed as reduction in fluorecence recovery measured after 2 hrs by tryptophan fluorescence emission assay
Method in brief: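 Intrinsic Trp fluorescence: 4 µM LDHA (stock) dissociated 2 min in 0.1 M glycine pH 2.5, then peptide added in 0.25 M phosphate pH 7.6, 1 mM EDTA. No-LDHA blank subtracted. Zero set at pH 2.5 and maximum at the pH 2.5→7.4 control. LDH5 final 0.6 µM.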

[3] = target: T1, L-lactate dehydrogenase A chain; test: Inhibition of recombinant full length N-terminal His-tagged human LDHA oligomerization expressed in Escherichia coli at 150 uM at pH 2.5 to 7.4 measured after 2 hrs by SDS-PAGE analysis
Method in brief: (§1)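 Oligomer state: LDHA (1.3 µM) acidified 2 min with 0.1 M glycine pH 2.5, then peptide added in 0.25 M phosphate pH 7.6, 1 mM EDTA, for 2 h at RT. Cross-linked with glutaraldehyde (5% stock), heated 3 min at 85 °C in LDS buffer, and run on 4–12% Bis-Tris gel in MES buffer.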

[4] = target: T1, L-lactate dehydrogenase A chain; test: Inhibition of recombinant full length N-terminal His-tagged human LDHA oligomerization expressed in Escherichia coli at 90 to 150 uM at pH 2.5 to 7.4 measured after 2 hrs by SDS-PAGE analysis; conditions: dose 90-150 µM; method in brief: as §1
[5] = target: T1, L-lactate dehydrogenase A chain; test: Binding affinity to recombinant full length N-terminal His-tagged human LDHA expressed in Escherichia coli assessed as reduction in fluorecence polarization measured after 2 hrs by Alexa Fluor 488 based fluorescence polarization assay
Method in brief: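 Competition FP: LDH5 held 2 min in 0.1 M glycine pH 2.5, then inhibitor added at the reassociation step with Alexa488-labeled cGm peptide (final 12 nM) in 0.25 M phosphate pH 7.6, 1 mM EDTA, with 152.5 nM LDH5. Incubated 2 h at room temperature. FP read at ex 485/em 520 nm. 100% set by probe plus LDH5 alone.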

Row | SMILES | pIC50 [1] | other results
1 | CC(C)C[C@@H]1NC(=O)[C@H](CCCNC(=N)N)NC(=O)[C@H](CCCNC(=N)N)NC(=O)[C@@H](NC(=O)CN)CSSC[C@@H](C(=O)N[C@@H](CCCNC(=N)N)C(=O)NCC(=O)N[C@@H](CCCNC(=N)N)C(=O)O)NC(=O)[C@H](C(C)C)NC(=O)[C@H](CCC(N)=O)NC(=O)[C@H](CCCNC(=N)N)NC(=O)[C@@H]2CSSC[C@H](NC1=O)C(=O)N[C@@H](Cc1ccc(O)cc1)C(=O)N[C@@H](CCCCN)C(=O)N[C@@H](CCC(N)=O)C(=O)NCC(=O)N2 | 4.38 | 
2 | CC(C)C[C@@H]1NC(=O)[C@H](CCCNC(=N)N)NC(=O)[C@H](CCCNC(=N)N)NC(=O)[C@@H](NC(=O)CN)CSSC[C@@H](C(=O)N[C@@H](CCCNC(=N)N)C(=O)NCC(=O)N[C@@H](CCCNC(=N)N)C(=O)O)NC(=O)[C@H](C(C)C)NC(=O)[C@H]([C@@H](C)O)NC(=O)[C@H](Cc2ccccc2)NC(=O)[C@@H]2CSSC[C@H](NC1=O)C(=O)N[C@@H](CC(=O)O)C(=O)N[C@@H](CCCNC(=N)N)C(=O)N[C@@H](Cc1ccccc1)C(=O)N[C@@H](Cc1c[nH]c3ccccc13)C(=O)N2 | 4.98 | 
3 | CC(C)C[C@@H]1NC(=O)[C@H](CCCNC(=N)N)NC(=O)[C@H](CCCNC(=N)N)NC(=O)[C@@H](NC(=O)CN)CSSC[C@@H](C(=O)N[C@@H](CCCNC(=N)N)C(=O)NCC(=O)N[C@@H](CCCNC(=N)N)C(=O)O)NC(=O)[C@H](C(C)C)NC(=O)[C@H]([C@@H](C)O)NC(=O)[C@H](Cc2ccccc2)NC(=O)[C@@H]2CSSC[C@H](NC1=O)C(=O)N[C@@H](Cc1c[nH]c3ccccc13)C(=O)N[C@@H](Cc1ccccc1)C(=O)N[C@@H](CCCNC(=N)N)C(=O)N[C@@H](Cc1ccc(O)cc1)C(=O)N2 | 5.35 | 
4 | CC[C@H](C)[C@@H]1NC(=O)CNC(=O)[C@H](CCCNC(=N)N)NC(=O)[C@H](Cc2ccc(O)cc2)NC(=O)[C@@H]2CSSC[C@H](NC1=O)C(=O)N[C@@H](Cc1ccc(O)cc1)C(=O)N[C@@H](CCCNC(=N)N)C(=O)N[C@@H](CCCNC(=N)N)C(=O)N[C@H](C(=O)N[C@@H](CCCNC(=N)N)C(=O)NCC(=O)O)CSSC[C@H](NC(=O)[C@H](Cc1c[nH]c3ccccc13)NC(=O)[C@@H](N)CCCCN)C(=O)N[C@@H](Cc1ccccc1)C(=O)N[C@@H](CCCNC(=N)N)C(=O)N[C@@H](C(C)C)C(=O)N2 | 4.54 | 
5 | CC[C@H](C)[C@@H]1NC(=O)CNC(=O)[C@H](CCCNC(=N)N)NC(=O)[C@H](Cc2ccc(O)cc2)NC(=O)[C@@H]2CSSC[C@H](NC1=O)C(=O)N[C@@H](C(C)C)C(=O)N[C@@H]([C@@H](C)O)C(=O)N[C@@H](Cc1ccc(O)cc1)C(=O)N[C@H](C(=O)N[C@@H](CCCNC(=N)N)C(=O)NCC(=O)N[C@@H](CCCNC(=N)N)C(=O)O)CSSC[C@H](NC(=O)CN)C(=O)N[C@@H](CCCNC(=N)N)C(=O)N[C@@H](CCCNC(=N)N)C(=O)N[C@@H](CC(C)C)C(=O)N2 (H-GCRRLCYRGICVTYCRGR-OH; disulfide 2-15, 6-11) | 4.61 | Activity [2]: Dose-Dependent Effect
6 | CC(C)C[C@@H]1NC(=O)[C@H](CCCNC(=N)N)NC(=O)[C@H](CCCNC(=N)N)NC(=O)[C@@H](NC(=O)CN)CSSC[C@@H](C(=O)N[C@@H](CCCNC(=N)N)C(=O)NCC(=O)N[C@@H](CCCNC(=N)N)C(=O)O)NC(=O)[C@H](C(C)C)NC(=O)[C@H]([C@@H](C)O)NC(=O)[C@H](Cc2ccccc2)NC(=O)[C@@H]2CSSC[C@H](NC1=O)C(=O)N[C@@H](Cc1ccc(O)cc1)C(=O)N[C@@H](CCCNC(=N)N)C(=O)N[C@@H](Cc1ccccc1)C(=O)N[C@@H](Cc1c[nH]c3ccccc13)C(=O)N2 (H-GCRRLCYRFWCFTVCRGR-OH; disulfide 2-15, 6-11) | 5.60 | inhibition [3]: Active; inhibition [4]: Active; Activity [5]: Dose-Dependent Effect
7 | CC(C)C[C@@H]1NC(=O)[C@H](CCCNC(=N)N)NC(=O)[C@H](CCCNC(=N)N)NC(=O)[C@@H](NC(=O)CN)CSSC[C@@H](C(=O)N[C@@H](CCCNC(=N)N)C(=O)NCC(=O)N[C@@H](CCCNC(=N)N)C(=O)O)NC(=O)[C@H](Cc2ccc(O)cc2)NC(=O)[C@H]([C@@H](C)O)NC(=O)[C@H](C(C)C)NC(=O)[C@@H]2CSSC[C@H](NC1=O)C(=O)N[C@@H](Cc1ccc(O)cc1)C(=O)N[C@@H](CCCCN)C(=O)N[C@@H](CCC(N)=O)C(=O)N[C@@H](CCCNC(=N)N)C(=O)N2 | 4.44 | 
8 | CC(C)C[C@@H]1NC(=O)[C@H](CCCNC(=N)N)NC(=O)[C@H](CCCNC(=N)N)NC(=O)[C@@H](NC(=O)CN)CSSC[C@@H](C(=O)N[C@@H](CCCNC(=N)N)C(=O)NCC(=O)N[C@@H](CCCNC(=N)N)C(=O)O)NC(=O)[C@H](C(C)C)NC(=O)[C@H]([C@@H](C)O)NC(=O)[C@H](Cc2ccccc2)NC(=O)[C@@H]2CSSC[C@H](NC1=O)C(=O)N[C@@H](CC(=O)O)C(=O)N[C@@H](CCCNC(=N)N)C(=O)N[C@@H](Cc1ccccc1)C(=O)N[C@@H](C)C(=O)N2 (H-GCRRLCDRFACFTVCRGR-OH; disulfide 2-15, 6-11) | < 4.40 | Activity [2]: inactive
9 | CC(C)C[C@@H]1NC(=O)[C@H](CCCNC(=N)N)NC(=O)[C@H](CCCNC(=N)N)NC(=O)[C@@H](NC(=O)CN)CSSC[C@@H](C(=O)N[C@@H](CCCNC(=N)N)C(=O)NCC(=O)N[C@@H](CCCNC(=N)N)C(=O)O)NC(=O)[C@H](C(C)C)NC(=O)[C@H]([C@@H](C)O)NC(=O)[C@H](Cc2ccccc2)NC(=O)[C@@H]2CSSC[C@H](NC1=O)C(=O)N[C@@H](Cc1ccc(O)cc1)C(=O)N[C@@H](CCCCN)C(=O)N[C@@H](CCC(N)=O)C(=O)N[C@@H](CCCNC(=N)N)C(=O)N2 | 4.62 | 

Further lines, with some results ahead:

Row | pIC50 [1] | SMILES | other results
10 | < 4.40 | CC(=O)NCC(=O)N[C@@H](CC(N)=O)C(=O)N[C@@H](Cc1ccc(O)cc1)C(=O)N[C@H](C(=O)N[C@@H](Cc1c[nH]c2ccccc12)C(=O)N[C@@H](CC(C)C)C(N)=O)[C@@H](C)O | 
11 | 4.56 | CC(C)C[C@@H]1NC(=O)[C@H](CCCNC(=N)N)NC(=O)[C@H](CCCNC(=N)N)NC(=O)[C@@H](NC(=O)CN)CSSC[C@@H](C(=O)N[C@@H](CCCNC(=N)N)C(=O)NCC(=O)N[C@@H](CCCNC(=N)N)C(=O)O)NC(=O)[C@H](C(C)C)NC(=O)[C@H](CC(C)C)NC(=O)[C@H](CC(=O)O)NC(=O)[C@@H]2CSSC[C@H](NC1=O)C(=O)N[C@@H](Cc1ccc(O)cc1)C(=O)N[C@@H](CCCCN)C(=O)N[C@@H](CCC(N)=O)C(=O)N[C@@H](CCCNC(=N)N)C(=O)N2 | 
12 | < 4.40 | CC(C)C[C@@H]1NC(=O)[C@H](CCCNC(=N)N)NC(=O)[C@H](CCCNC(=N)N)NC(=O)[C@@H](NC(=O)CN)CSSC[C@@H](C(=O)N[C@@H](CCCNC(=N)N)C(=O)NCC(=O)N[C@@H](CCCNC(=N)N)C(=O)O)NC(=O)[C@H](C(C)C)NC(=O)[C@H]([C@@H](C)O)NC(=O)[C@H](Cc2ccccc2)NC(=O)[C@@H]2CSSC[C@H](NC1=O)C(=O)N[C@@H]([C@@H](C)O)C(=O)NCC(=O)N[C@@H](CCC(N)=O)C(=O)N[C@@H](CCCNC(=N)N)C(=O)N2 | 
13 | < 4.40 | CC(=O)N1CCC[C@H]1C(=O)N[C@H](C(=O)N[C@@H](CCC(N)=O)C(=O)N[C@@H](CCCNC(=N)N)C(=O)N[C@H](C(=O)NCC(N)=O)[C@@H](C)O)C(C)C | 
14 | < 4.40 | CC[C@H](C)[C@H](NC(=O)CNC(=O)[C@H](CC(N)=O)NC(=O)[C@H](CCC(N)=O)NC(C)=O)C(=O)N[C@@H](CO)C(=O)N[C@@H](CC(=O)O)C(=O)N[C@@H](CC(C)C)C(=O)N[C@H](C(=O)N[C@@H](CCCCN)C(N)=O)C(C)C | 
15 | < 4.40 | CC[C@H](C)[C@@H]1NC(=O)[C@H](Cc2ccc(O)cc2)NC(=O)[C@H](CC(N)=O)NC(=O)[C@@H]2CSSC[C@H](NC(=O)[C@H](CC(C)C)NC(=O)[C@H](CCCNC(=N)N)NC(=O)[C@H](CCCNC(=N)N)NC(=O)[C@@H](NC(=O)CN)CSSC[C@@H](C(=O)N[C@@H](CCCNC(=N)N)C(=O)NCC(=O)N[C@@H](CCCNC(=N)N)C(=O)O)NC1=O)C(=O)N[C@@H](Cc1ccc(O)cc1)C(=O)N[C@@H](CCCCN)C(=O)N[C@@H](CCC(N)=O)C(=O)N[C@@H](CC(C)C)C(=O)N2 | 
